The target in test [1] is Sodium-dependent noradrenaline transporter (Homo sapiens, UniProt P23975). Briefly: In vitro displacement of [3H]nisoxetine from human norepinephrine transporter expressed in HEK293 cells. It counts as cell-based. The gist of the method: (§1)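 Competitive binding using cloned human transporters expressed in HEK-293 cells. NET was labelled with [³H]nisoxetine and DAT with [³H]GBR12935, following a previously published procedure.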

Test [2] concerns the target Sodium-dependent dopamine transporter (Homo sapiens, UniProt Q01959). Briefly: In vitro displacement of [3H]GBR-12935 from human dopamine transporter expressed in HEK293 cells. The class given is cell-based. The gist of the method: as §1

Sequence of Sodium-dependent dopamine transporter (Q01959 whole entry): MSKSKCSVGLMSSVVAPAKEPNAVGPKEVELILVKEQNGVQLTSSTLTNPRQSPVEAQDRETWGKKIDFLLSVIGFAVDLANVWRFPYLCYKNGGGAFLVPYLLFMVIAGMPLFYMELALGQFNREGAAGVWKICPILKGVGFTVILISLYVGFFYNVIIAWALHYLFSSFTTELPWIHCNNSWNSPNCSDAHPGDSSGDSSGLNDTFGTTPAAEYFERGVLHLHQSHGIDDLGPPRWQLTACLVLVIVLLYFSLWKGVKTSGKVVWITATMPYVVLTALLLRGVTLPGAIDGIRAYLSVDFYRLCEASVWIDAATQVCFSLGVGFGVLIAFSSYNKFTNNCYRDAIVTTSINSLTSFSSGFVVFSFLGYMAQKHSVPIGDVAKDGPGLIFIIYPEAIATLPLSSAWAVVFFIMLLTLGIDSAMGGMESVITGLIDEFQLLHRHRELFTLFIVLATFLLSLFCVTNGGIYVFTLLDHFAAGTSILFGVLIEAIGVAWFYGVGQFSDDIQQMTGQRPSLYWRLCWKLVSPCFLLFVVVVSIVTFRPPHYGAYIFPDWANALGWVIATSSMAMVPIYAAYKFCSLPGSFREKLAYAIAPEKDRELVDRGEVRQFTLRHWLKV
Sequence of Sodium-dependent noradrenaline transporter (P23975 whole entry): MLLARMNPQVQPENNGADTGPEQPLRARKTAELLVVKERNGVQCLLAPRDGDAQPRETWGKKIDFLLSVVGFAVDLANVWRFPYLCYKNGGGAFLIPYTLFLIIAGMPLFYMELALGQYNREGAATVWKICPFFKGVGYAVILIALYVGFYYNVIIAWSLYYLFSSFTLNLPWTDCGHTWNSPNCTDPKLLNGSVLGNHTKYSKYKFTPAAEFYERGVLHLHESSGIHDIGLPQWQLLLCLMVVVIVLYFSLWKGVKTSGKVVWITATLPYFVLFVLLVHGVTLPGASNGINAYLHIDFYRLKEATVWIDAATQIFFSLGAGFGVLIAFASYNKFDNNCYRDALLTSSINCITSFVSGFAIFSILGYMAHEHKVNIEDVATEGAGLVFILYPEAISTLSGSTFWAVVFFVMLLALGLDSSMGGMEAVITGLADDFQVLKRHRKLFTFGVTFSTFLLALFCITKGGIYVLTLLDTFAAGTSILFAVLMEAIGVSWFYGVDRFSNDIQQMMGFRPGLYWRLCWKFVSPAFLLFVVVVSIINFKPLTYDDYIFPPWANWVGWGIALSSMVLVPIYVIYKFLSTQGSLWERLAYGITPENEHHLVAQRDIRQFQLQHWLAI

`CCCNCc1ccccc1Sc1ccc(C)cc1N`: the Ki (usually a dissociation constant, usually derived from enzyme kinetics or from competition with a known ligand) in test [1] is greater than 10 µM; in test [2] it was 3.55 µM.
Turning to `C=CCNCc1ccccc1Sc1ccc(C)cc1N`, the values for the Ki in test [1] and in test [2] were 3.82 µM and 2.91 µM, respectively.
